Source: ChEMBL document CHEMBL1124451, “[(1H-imidazol-1-yl)methyl]- and [(3-pyridinyl)methyl]pyrroles as thromboxane synthetase inhibitors” (J Med Chem, 1989)

Tests used:
[1] = molecular target: T1, Thromboxane-A synthase (Homo sapiens) (UniProt P24557); experiment: Relative potency of thromboxane A2 synthetase as reduced ADP-induced aggregation of human platelet rich plasma compared to dazoxiben; type: functional, cell-free
T1 sequence (whole entry): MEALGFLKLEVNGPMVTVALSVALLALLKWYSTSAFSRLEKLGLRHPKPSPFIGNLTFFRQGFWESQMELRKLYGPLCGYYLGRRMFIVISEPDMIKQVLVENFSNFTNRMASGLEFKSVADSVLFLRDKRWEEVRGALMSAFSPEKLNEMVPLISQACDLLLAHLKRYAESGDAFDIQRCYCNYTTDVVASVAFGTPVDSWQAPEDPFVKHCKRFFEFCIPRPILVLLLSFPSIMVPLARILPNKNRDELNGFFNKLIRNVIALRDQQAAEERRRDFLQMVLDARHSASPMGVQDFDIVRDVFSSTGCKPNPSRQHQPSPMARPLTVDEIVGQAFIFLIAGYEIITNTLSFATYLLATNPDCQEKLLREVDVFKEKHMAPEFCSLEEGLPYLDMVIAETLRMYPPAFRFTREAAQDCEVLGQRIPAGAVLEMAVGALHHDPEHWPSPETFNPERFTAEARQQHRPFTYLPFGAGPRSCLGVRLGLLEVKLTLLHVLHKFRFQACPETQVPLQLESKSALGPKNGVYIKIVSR

[2] = system: Mus musculus; experiment: Activity at 10 mg/kg given intravenously against mortality in a pulmonary thromboembolism model in mice (10 animals) at -3h; type: functional; details: route intravenous
Outline: (§1)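 Male Swiss-Webster mice (22-26 g); test material given iv in 0.2 mL CMC before challenge (mostly at -3 h, one group at -1 h). At hour 0, collagen extract plus epinephrine hydrochloride given iv in 0.2 mL 0.9% saline via tail vein. The collagen amount was set per lot as the minimum giving 90-100% mortality in CMC-vehicle controls. Readout: % surviving at 24 h.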

[3] = species: Homo sapiens; experiment: Relative potency to inhibit ADP-induced aggregation of human platelet rich plasma compared to that of dazoxiben, in vitro using pig aortal microsomes.; type: functional; details: Aorta
[4] = species: Homo sapiens; experiment: In vitro inhibition of ADP-induced aggregation of human platelet rich plasma in the presence of pig aortal microsomes.; type: functional; details: Aorta
Outline: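 Human citrated blood (0.38% citrate final), PRP by centrifugation at 200g, room temperature. Drug added to 1.0 mL PRP, 2 min at 37 °C with stirring (500 rpm), then pig aortal microsomes 3 min; microsome amount set by the dazoxiben standard. Aggregation induced by 5 μM ADP (final), read turbidimetrically.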

[5] = system: Mus musculus; experiment: Effect of TXA2 Synthetase inhibition (topically) upon inflammation in 12-O-tetradecanoylphorbol acetate induced ear edema in mice; type: functional
[6] = system: Rattus norvegicus; experiment: Percent inhibition of thromboxane from control in serum of rats with 5/6 nephrectomy at 205 mg/kg per day; type: functional
Outline: (§2)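 Male Munich Wistar rats, 200-270 g, 5/6 renal ablation (right nephrectomy plus ligation of arterial branches to two-thirds of left kidney) under 50 mg/kg brevital ip. Drug given in drinking water from 1 week post-surgery: 500 mg/L (68 mg/kg/day), 1500 mg/L (205 mg/kg/day), or 3000 mg/L (410 mg/kg/day) after 9 weeks. TXB2 measured by radioimmunoassay in urine (8-11 weeks) and serum (10-13 weeks); controls received water.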

[7] = system: Rattus norvegicus; experiment: Percent inhibition of thromboxane from control in urine of rats with 5/6 nephrectomy at 205 mg/kg per day; type: functional; outline: as §2
[8] = system: Mus musculus; experiment: Effect of TXA2 Synthetase inhibition (topically) upon inflammation in arachidonic acid induced ear edema in mice; type: functional
Outline: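 Arachidonic acid-induced ear edema in mice; test material applied topically at 2 mg/mouse.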

[9] = system: Mus musculus; experiment: Activity at 10 mg/kg given perorally against mortality in a pulmonary thromboembolism model in mice (10 animals) at -1h following oral administration; type: functional
Outline: (§3)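 Male Swiss-Webster mice (22-26 g), 10 per group (one group of 9); test material given po in 0.2 mL CMC at -1, -3, -5 or -18 h before challenge. At hour 0, collagen extract plus epinephrine hydrochloride given iv via tail vein in 0.9% saline. The collagen amount was titrated per lot to 90-100% mortality in vehicle controls. Readout: % surviving at 24 h.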

[10] = system: Mus musculus; experiment: Activity at 25 mg/kg given intravenously against mortality in a pulmonary thromboembolism model in mice (10 animals) at 3 hr; type: functional; details: route intravenous; outline: as §1
[11] = system: Rattus norvegicus; experiment: Concentration of thromboxane in urine of rats with 5/6 nephrectomy; when treated with compound at 410 mg/kg per day (n=4); type: functional, organism-based; outline: as §2
[12] = system: Mus musculus; experiment: Effect of TXA2 Synthetase inhibition (perorally) upon inflammation in oxazolone induced delayed hypersensitivity ear edema in mice; type: functional
Outline: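 Oxazolone-induced delayed hypersensitivity ear edema in mice; test material dosed orally at 25 mg/kg.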

[13] = system: Mus musculus; experiment: Activity at 10 mg/kg given perorally against mortality in a pulmonary thromboembolism model in mice (10 animals) at -5h following oral administration; type: functional; outline: as §3
[14] = system: Rattus norvegicus; experiment: Concentration of thromboxane in serum of rats with 5/6 nephrectomy; when treated with compound at 205 mg/kg per day (n=4); type: functional, organism-based; outline: as §2
[15] = species: Rattus norvegicus; experiment: Effect of TXA2 Synthetase inhibition (perorally) upon inflammation in rat adjuvant-induced arthritis model; type: functional
[16] = system: Rattus norvegicus; experiment: Percent inhibition of thromboxane from control in urine of rats with 5/6 nephrectomy at 68 mg/kg per day; type: functional; outline: as §2
[17] = system: Rattus norvegicus; experiment: Percent inhibition of thromboxane from control in serum of rats with 5/6 nephrectomy at 410 mg/kg per day; type: functional; outline: as §2
[18] = system: Rattus norvegicus; experiment: Concentration of thromboxane in urine of rats with 5/6 nephrectomy; when treated with compound at 205 mg/kg per day (n=5); type: functional, organism-based; outline: as §2
[19] = species: Mus musculus; experiment: Effect of TXA2 Synthetase inhibition (perorally) upon inflammation in phenoylquinone-induced writhing in mice; type: functional
[20] = system: Rattus norvegicus; experiment: Effect of TXA2 Synthetase inhibition (perorally) upon inflammation in carrageenan induced rat paw edema in rats
[21] = system: Mus musculus; experiment: Activity at 10 mg/kg given perorally against mortality in a pulmonary thromboembolism model in mice (10 animals) at -3h following oral administration; type: functional; outline: as §3
[22] = system: Mus musculus; experiment: Activity at 12.5 mg/kg given intravenously against mortality in a pulmonary thromboembolism model in mice (10 animals) at 3 hr; type: functional; details: route intravenous; outline: as §1
[23] = system: Mus musculus; experiment: Activity at 10 mg/kg given perorally against mortality in a pulmonary thromboembolism model in mice (10 animals) at -18h following oral administration; type: functional; outline: as §3
[24] = system: Rattus norvegicus; experiment: Concentration of thromboxane in serum of rats with 5/6 nephrectomy; when treated with compound at 410 mg/kg per day (n=4); type: functional, organism-based; outline: as §2
[25] = system: Rattus norvegicus; experiment: Concentration of thromboxane in urine of rats with 5/6 nephrectomy; when treated with compound at 68 mg/kg per day (n=4); type: functional, organism-based; outline: as §2
[26] = system: Rattus norvegicus; experiment: Total glomeruli with lesions was determined […], in kidneys of rats after dosing with compound at 205 mg/kg per day; type: functional, Kidney
Outline: (§4)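 5/6 renal ablated male Munich Wistar rats received drug in drinking water: 205 mg/kg/day, or 68 mg/kg/day for 9 weeks then 410 mg/kg/day for 4 weeks; controls received water. Kidneys perfused with fixative at end of week 10 (205 group) or week 13. Glomeruli with lesions counted (mesangial proliferation, tubular hyaline casts, cortical interstitial inflammation, hydronephrosis); mean ± SEM.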

[27] = system: Mus musculus; experiment: Activity at 6.25 mg/kg given intravenously against mortality in a pulmonary thromboembolism model in mice (10 animals) at 3 hr; type: functional; details: route intravenous; outline: as §1
[28] = system: Mus musculus; experiment: Activity at 10 mg/kg given perorally against mortality in a pulmonary thromboembolism model in mice (10 animals) at 1 hr; type: functional; details: route oral; outline: as §3
[29] = system: Rattus norvegicus; experiment: Total glomeruli with lesions was determined […], in kidneys of rats after dosing at 68 mg/kg per day for 9 weeks following by dosing with 410 mg/kg/day for 4 weeks; type: functional, Kidney; outline: as §4
[30] = system: Rattus norvegicus; experiment: Percent inhibition of thromboxane from control in urine of rats with 5/6 nephrectomy at 410 mg/kg per day; type: functional; outline: as §2
[31] = species: Homo sapiens; experiment: In vitro inhibition of ADP-induced aggregation of human platelet rich plasma in the presence of pig aortal microsomes, at 5*10e-6 M compound concentration.
[32] = system: Mus musculus; experiment: Activity at 20 mg/kg given intravenously against mortality in a pulmonary thromboembolism model in mice (10 animals) at -3h; type: functional; details: route intravenous; outline: as §1

In the case of `C/C(=C/c1cc(Cc2cccnc2)n(C(C)(C)C)c1)C(=O)O`, the Relative potency [1] is reported as 43 and the survival at 10 mg/kg [2] is reported as 30%.
`CCOC(=O)/C(C)=C\c1ccc(Cc2cccnc2)n1CC` showed a Relative potency [3] of 0.14 and an IC50 [4] of 14 µM.
`CCOC(=O)/C(C)=C\c1ccc(Cc2cccnc2)n1C(C)C` gave a Relative potency [3] of 0.06 and an IC50 [4] of 32 µM.
Compound `C/C(=C/c1ccc(Cn2ccnc2)n1C)C(=O)O` has a Dose [5] of 0.5 mg mouse-1, an inhibition in vivo at 205 mg/kg/day [6] of 98% and an inhibition in vivo at 205 mg/kg/day [7] of 77.4%. It also gave a Dose [8] of 2 mg mouse-1, a survival at 10 mg/kg [9] of 40% and a survival at 25 mg/kg [10] of 90%. The Concentration [11] was 59 ng/day, the Dose [12] was 25 mg/kg and the survival at 10 mg/kg [13] was 30%. It also gave a Relative potency [1] of 2.2, a Concentration [14] of 10 ng/day and a Dose [15] of 4.25 mg rat-1. It also gave an inhibition in vivo at 68 mg/kg/day [16] of 78.9%, an inhibition in vivo at 410 mg/kg/day [17] of 92.8% and a Concentration [18] of 45 ng/day. It also gave a Dose [19] of 3 mg mouse-1, a Dose [20] of 10 mg rat-1 and a survival at 10 mg/kg [21] of 40%. For the same compound, the survival at 12.5 mg/kg [22] was 70%, the survival at 10 mg/kg [23] was 10% and the Concentration [24] was 36 ng/day. It also gave a Concentration [25] of 42 ng/day, a Total glomeruli [26] of 13 and a survival at 6.25 mg/kg [27] of 70%. For the same compound, the survival at 10 mg/kg [28] was 50%, the Total glomeruli [29] was 8 and the inhibition in vivo at 410 mg/kg/day [30] was 70.4%.
In the case of `C/C(=C/c1ccc(Cc2cccnc2)n1-c1ccccc1)C(=O)O`, the Relative potency [1] is reported as 0.08.
`C/C(=C\c1ccc(Cn2ccnc2)[nH]1)C(=O)OCc1ccccc1` was tested, and the Relative potency [3] was 0.11 and the IC50 [4] was 20 µM.
`CCOC(=O)/C(C)=C\c1ccc(Cc2cccnc2)n1C` showed an inhibition [31] of 49%.
With `C/C(=C/c1ccc(Cc2cccnc2)n1C)C(=O)O` the Relative potency [1] was 46, the survival at 10 mg/kg [2] was 0% and the survival at 20 mg/kg [32] was 30%.
`C/C(=C/c1ccc(Cc2cccnc2)n1C(C)C)C(=O)O` gave a Relative potency [1] of 0.9.
Work on `Cn1c(/C=C/C(=O)O)ccc1Cn1ccnc1` yielded a Relative potency [1] of 0.75.
`C/C(=C\c1cc(Cn2ccnc2)n(C)c1)C(=O)O` was tested, and the Relative potency [1] was 1.3.
In the case of `COC(=O)[C@@H]1CC1c1ccc(Cn2ccnc2)n1C` (some centres not stated), the Relative potency [1] is reported as 0.22.
For `CCn1c(/C=C(/C)C(=O)O)ccc1Cc1cccnc1`, the Relative potency [1] was 45, the survival at 10 mg/kg [2] was 10% and the survival at 20 mg/kg [32] was 10%.
